Source: paper PMC10134466 (ACS Omega, 2023)

Key:
HeLa cells = conditions: cited from earlier work
sheep erythrocytes = assay: Hemolytic activity; assay type: cell-based; conditions: sheep RBC 2% v/v, 37 °C, 1 h
Summary of the method: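 Fresh sheep RBCs were washed in PBS pH 7.4 until the supernatant was clear, with 1000 rpm, 8 min spins. RBCs were exposed to test compound at 2000–5 μg/mL in PBS containing 5% DMSO, then centrifuged 1000 rpm, 8 min at RT. Supernatant absorbance was read at 540 nm, with 630 nm background. Controls: PBS/5% DMSO (negative) and 1% v/v Triton X-100 (positive).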

[1] = tested on: MCF-7 human breast epithelial adenocarcinoma cells; assay: 2D dose–response assay; assay type: cell-based; conditions: 24 h treatment, n = 3/dose
Summary of the method: (§1)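 Cells were trypsinized, seeded at 250,000 cells/mL in 96-well plates and cultured 24 h before dosing. Test compound was dissolved in 100% DMSO and serially diluted 1:2 in media to 5000–40 μg/mL dosing solutions, which were diluted 10-fold in the well (final DMSO ≤1%), in triplicate. Plates were incubated 24 h at 37 °C, 5% CO2, then viability was read by CCK-8. Controls: cell-free media and untreated cells. Absolute IC50 was calculated.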

[2] = tested on: MDA-MB-231 triple negative human breast adenocarcinoma cells; assay: 2D dose–response assay; assay type: cell-based; conditions: 24 h treatment, n = 3/dose
Summary of the method: as §1

BT-474 3D spheroids = assay: 3D dose–response assay, liquid-overlay spheroids; assay type: cell-based, human; conditions: 24 h treatment, n = 3/dose
Summary of the method: (§2)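 Spheroids formed by liquid overlay: 250,000 cells/mL in round-bottom nonadherent wells with 2.5% v/v Matrigel, centrifuged 10 min at 1000 rpm, then matured 4 days. Test compound DMSO stocks were serially diluted 1:2 to 10,000–80 μg/mL and diluted 10-fold in wells (final DMSO ≤1% v/v), in triplicate. Incubation 24 h at 37 °C, 5% CO2; viability by CellTiter 3D luminescence. Absolute IC50 by nonlinear regression.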

[3] = tested on: nontumorigenic keratinocytes; conditions: 30 μM; cited from earlier work
MDA-MB-231 3D spheroids = assay: 3D dose–response assay, liquid-overlay spheroids; assay type: cell-based, human; conditions: 24 h treatment, n = 3/dose
Summary of the method: as §2

CCD1065SK HDF = assay: 2D dose–response assay; assay type: cell-based, human; conditions: 24 h treatment, nontumorigenic fibroblasts
Summary of the method: as §1

BT-474 cells = assay: CellTox Green cytotoxicity assay: cell lysis; assay type: cell-based, human; conditions: dosed at IC50; 1, 6, 12, 24 h post exposure
MDA-MB-231 cells = assay: CellTox Green cytotoxicity assay: cell lysis; assay type: cell-based, human; conditions: dosed at IC50; 1, 6, 12, 24 h post exposure
[4] = tested on: AU565 human breast adenocarcinoma cells; assay: 2D dose–response assay; assay type: cell-based; conditions: 24 h treatment, n = 3/dose
Summary of the method: as §1

[5] = Critical micelle concentration; assay type: physicochemical; conditions: 0.1 M NaHCO3, pH 8.7, 22 °C
Summary of the method: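 Surface tension across a concentration series was measured by Wilhelmy platinum-plate tensiometry on freshly prepared samples, in triplicate. Separate linear regressions were fitted to the declining and flat regions of the surface tension–concentration curve; their intersection gave the CMC.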

osteoblasts = conditions: 5 μM; cited from earlier work
[6] = tested on: BT-474 human breast ductal carcinoma cells; assay: 2D dose–response assay; assay type: cell-based; conditions: 24 h treatment, n = 3/dose
Summary of the method: as §1

erythrocytes = conditions: therapeutic dose used for viral inactivation; cited from earlier work

| Substance | IC50 toward HeLa cells (HeLa cells) [µg/mL] | IC50 erythrocytes (50% of RBCs lysed) (sheep erythrocytes) [µg/mL] | IC50 2D monolayer MCF-7 [1] [µg/mL] | IC50 2D monolayer MDA-MB-231 [2] [µg/mL] | IC50 3D spheroids BT-474 (BT-474 3D spheroids) [µg/mL] | cell viability, nontumorigenic keratinocytes [3] [%] | IC50 3D spheroids MDA-MB-231 (MDA-MB-231 3D spheroids) [µg/mL] | IC50 2D monolayer CCD1065SK HDF (CCD1065SK HDF) [µg/mL] | extent of cell lysis, BT-474 (BT-474 cells) | extent of cell lysis, MDA-MB-231 (MDA-MB-231 cells) | IC50 2D monolayer AU565 [4] [µg/mL] | CMC [5] [µg/mL] | cell viability, osteoblasts (osteoblasts) [%] | IC50 2D monolayer BT-474 [6] [µg/mL] | concentration at which rapid lysis of erythrocytes occurred (erythrocytes) [µM] |
| --- | --- | --- | --- | --- | --- | --- | --- | --- | --- | --- | --- | --- | --- | --- | --- |
| C15-surfactin-O-methyl ester | 47.7 |  |  |  |  |  |  |  |  |  |  |  |  |  |  |
| Surfactin [Compound 1, reference compound] |  | 38 | 24 | 84 | 330 | 100 | 140 | 180 | cell lysis of both BT-474 and MDA-MB-231 cells was observed | cell lysis of both BT-474 and MDA-MB-231 cells was observed | 110 | 9.5 | 100 | 21 | 40 |
| C15-surfactin | 25.2 |  |  |  |  |  |  |  |  |  |  |  |  |  |  |
